Consider 43 molecules from ChEMBL document CHEMBL1138050, “Furan-2-ylmethylene thiazolidinediones as novel, potent, and selective inhibitors of phosphoinositide 3-kinase gamma” (J Med Chem, 2006).

Data set [1] concerns the target T1, Phosphatidylinositol 4,5-bisphosphate 3-kinase catalytic subunit gamma isoform (Homo sapiens, UniProt P48736). As to the kind of experiment: Inhibition of human PI3Kgamma at 1 uM. The procedure, abridged: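 Primary screen of PI3Kγ lipid kinase (SPA, ATP/[γ33P]ATP with PtdIns substrate); percent inhibition at 1 µM compound.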
Target sequence in this assay (P48736 whole entry, looked up, canonical isoform): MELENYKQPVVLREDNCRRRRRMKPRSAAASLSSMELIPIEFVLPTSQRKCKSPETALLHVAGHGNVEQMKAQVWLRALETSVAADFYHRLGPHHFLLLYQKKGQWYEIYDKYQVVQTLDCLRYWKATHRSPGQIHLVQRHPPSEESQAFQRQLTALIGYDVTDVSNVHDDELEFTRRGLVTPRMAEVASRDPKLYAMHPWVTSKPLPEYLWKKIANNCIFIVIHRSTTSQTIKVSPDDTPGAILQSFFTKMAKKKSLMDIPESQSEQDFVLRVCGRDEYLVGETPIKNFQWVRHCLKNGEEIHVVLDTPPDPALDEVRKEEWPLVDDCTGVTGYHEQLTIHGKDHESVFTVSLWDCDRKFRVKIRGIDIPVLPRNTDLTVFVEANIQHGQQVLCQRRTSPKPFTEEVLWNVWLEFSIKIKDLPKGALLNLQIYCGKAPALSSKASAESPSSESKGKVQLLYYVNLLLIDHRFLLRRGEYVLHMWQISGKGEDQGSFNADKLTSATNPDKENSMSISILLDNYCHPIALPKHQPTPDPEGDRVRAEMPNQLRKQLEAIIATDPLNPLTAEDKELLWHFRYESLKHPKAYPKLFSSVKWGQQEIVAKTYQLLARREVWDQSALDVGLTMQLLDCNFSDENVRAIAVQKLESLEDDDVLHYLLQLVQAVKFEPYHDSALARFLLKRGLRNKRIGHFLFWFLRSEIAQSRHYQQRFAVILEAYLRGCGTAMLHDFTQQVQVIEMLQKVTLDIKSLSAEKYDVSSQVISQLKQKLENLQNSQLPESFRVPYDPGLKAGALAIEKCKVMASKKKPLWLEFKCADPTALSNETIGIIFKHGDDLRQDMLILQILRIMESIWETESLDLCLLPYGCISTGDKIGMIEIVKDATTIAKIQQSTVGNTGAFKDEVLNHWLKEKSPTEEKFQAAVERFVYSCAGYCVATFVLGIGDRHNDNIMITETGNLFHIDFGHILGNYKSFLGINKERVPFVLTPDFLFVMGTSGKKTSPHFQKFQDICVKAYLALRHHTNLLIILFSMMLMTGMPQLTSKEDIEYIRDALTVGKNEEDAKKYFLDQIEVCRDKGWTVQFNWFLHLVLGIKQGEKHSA
Data set [2] concerns the target Phosphatidylinositol 4,5-bisphosphate 3-kinase catalytic subunit alpha isoform (Homo sapiens, UniProt P42336). As to the kind of experiment: Inhibition of human PI3Kalpha.
The test system of another data set is RAW264.7. As to the kind of experiment: Inhibition of C5a-mediated PKB/Akt phosphorylation in mouse Raw264 macrophage. It is filed as functional, cell-based. An outline of the steps:
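Raw-264 murine macrophages starved 3 h in serum-free medium, pretreated 30 min with inhibitor or DMSO, then stimulated 5 min with 50 nM C5a. Phospho-Ser-473 Akt measured by ELISA. Concentration-response; IC50. Mean ± standard deviation of four independent experiments done in triplicate.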

Data set [3] in a line: Dissociation constant, pKa of the compound. It is filed as physicochemical. The procedure, abridged:
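UV-metric titration under argon at 25 ± 0.5 °C. 10 mM DMSO stock diluted into 0.15 M KCl containing 60, 50, 40 or 30 wt% MeOH, with 0.25 mM KH2PO4. Brought to pH 11.0 with 0.5 M KOH, then titrated with 0.5 M HCl to pH 4, at most 0.15 pH unit per step. UV 200-500 nm recorded after each addition; Yasuda-Shedlovsky extrapolation to zero cosolvent.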

For data set [4], the target named is T1, Phosphatidylinositol 4,5-bisphosphate 3-kinase catalytic subunit gamma isoform. The data set can be described thus: Inhibition of human PI3Kgamma.
Target sequence in this assay (P48736 whole entry, canonical isoform): as the sequence (P48736 whole entry, looked up, canonical isoform) above
Data set [5] deals with THP-1. As to the kind of experiment: Inhibition of MCP1-induced chemotaxis of THP1 cells. It is filed as functional, cell-based. To be noted: Homo sapiens.
Data set [6] deals with T2, Phosphatidylinositol 4,5-bisphosphate 3-kinase catalytic subunit delta isoform (Homo sapiens, UniProt O00329).
T2 sequence (O00329 whole entry): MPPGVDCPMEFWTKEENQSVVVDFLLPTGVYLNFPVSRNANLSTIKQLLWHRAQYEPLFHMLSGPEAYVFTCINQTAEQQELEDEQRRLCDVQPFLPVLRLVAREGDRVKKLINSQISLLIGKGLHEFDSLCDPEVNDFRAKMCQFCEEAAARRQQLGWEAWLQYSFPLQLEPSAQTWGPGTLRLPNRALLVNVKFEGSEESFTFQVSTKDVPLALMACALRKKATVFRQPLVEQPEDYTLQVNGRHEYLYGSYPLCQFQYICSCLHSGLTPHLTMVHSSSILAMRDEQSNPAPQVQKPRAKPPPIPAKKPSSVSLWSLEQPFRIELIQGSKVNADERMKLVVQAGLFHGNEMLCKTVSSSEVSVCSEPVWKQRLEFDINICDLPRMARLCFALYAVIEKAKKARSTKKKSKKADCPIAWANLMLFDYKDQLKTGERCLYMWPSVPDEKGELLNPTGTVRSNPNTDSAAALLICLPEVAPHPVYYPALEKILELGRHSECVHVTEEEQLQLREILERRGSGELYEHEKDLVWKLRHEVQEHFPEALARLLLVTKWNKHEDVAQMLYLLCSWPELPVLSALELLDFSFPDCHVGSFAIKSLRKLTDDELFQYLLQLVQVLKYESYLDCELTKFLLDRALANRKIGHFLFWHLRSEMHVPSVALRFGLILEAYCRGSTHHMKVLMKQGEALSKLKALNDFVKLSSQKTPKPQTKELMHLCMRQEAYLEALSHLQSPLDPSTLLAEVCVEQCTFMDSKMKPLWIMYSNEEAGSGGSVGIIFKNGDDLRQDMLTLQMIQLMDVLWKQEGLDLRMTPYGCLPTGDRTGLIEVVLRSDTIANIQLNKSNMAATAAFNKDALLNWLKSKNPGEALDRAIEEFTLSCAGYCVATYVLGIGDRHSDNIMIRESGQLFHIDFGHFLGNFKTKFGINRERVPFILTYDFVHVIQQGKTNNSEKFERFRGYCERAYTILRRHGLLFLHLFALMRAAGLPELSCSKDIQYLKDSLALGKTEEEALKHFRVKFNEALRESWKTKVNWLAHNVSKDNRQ
As to the kind of experiment: Inhibition of human PI3Kdelta.

The next data set deals with Mast cell. As to the kind of experiment: Inhibition of SCF-induced PKB/Akt phosphorylation in mouse mast cells at 20 uM. It is filed as functional, cell-based. The procedure, abridged: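 Bone marrow mast cells from 4- to 8-week-old wild-type mice, derived ≥4 weeks in 20 ng/mL SCF plus 20 ng/mL IL-3 and confirmed c-kit+ by FACS. Cells at 2.5 × 10^6/mL starved 24 h without SCF/IL-3, preincubated 20 min with compound or 1% DMSO, stimulated 15 min at 37 °C with 20 ng/mL SCF. Fixed in 1.5% paraformaldehyde, permeabilized with 0.2% Triton X-100, phospho-Ser-473 Akt read by FACS.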

Data set [7] deals with THP-1. The data set can be described thus: Inhibition of CSF-1-induced PKB/Akt phosphorylation in THP1 cells. To be noted: Homo sapiens.
In data set [8] the test system is THP-1. As to the kind of experiment: Inhibition of MCP1-induced PKB/Akt phosphorylation in THP1 cells. It counts as functional, cell-based. To be noted: Homo sapiens. An outline of the steps:
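THP-1 monocytes starved 3 h in serum-free medium and pretreated with inhibitor or DMSO (15 min in methods; 20 min in figure legend). Stimulated with 100 nM MCP-1/CCL2 for 30 s, or with 50 ng/mL CSF-1 for 5 min. Phospho-Ser-473 and total Akt detected by Western blot and quantified.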

For data set [9], the target named is Phosphatidylinositol 4,5-bisphosphate 3-kinase catalytic subunit beta isoform (Homo sapiens, UniProt P42338). The data set can be described thus: Inhibition of human PI3Kbeta.

Calls of active or inactive are those of the source. No cut-off for these calls is given here.

Sequence of Phosphatidylinositol 4,5-bisphosphate 3-kinase catalytic subunit alpha isoform (P42336 whole entry, canonical isoform): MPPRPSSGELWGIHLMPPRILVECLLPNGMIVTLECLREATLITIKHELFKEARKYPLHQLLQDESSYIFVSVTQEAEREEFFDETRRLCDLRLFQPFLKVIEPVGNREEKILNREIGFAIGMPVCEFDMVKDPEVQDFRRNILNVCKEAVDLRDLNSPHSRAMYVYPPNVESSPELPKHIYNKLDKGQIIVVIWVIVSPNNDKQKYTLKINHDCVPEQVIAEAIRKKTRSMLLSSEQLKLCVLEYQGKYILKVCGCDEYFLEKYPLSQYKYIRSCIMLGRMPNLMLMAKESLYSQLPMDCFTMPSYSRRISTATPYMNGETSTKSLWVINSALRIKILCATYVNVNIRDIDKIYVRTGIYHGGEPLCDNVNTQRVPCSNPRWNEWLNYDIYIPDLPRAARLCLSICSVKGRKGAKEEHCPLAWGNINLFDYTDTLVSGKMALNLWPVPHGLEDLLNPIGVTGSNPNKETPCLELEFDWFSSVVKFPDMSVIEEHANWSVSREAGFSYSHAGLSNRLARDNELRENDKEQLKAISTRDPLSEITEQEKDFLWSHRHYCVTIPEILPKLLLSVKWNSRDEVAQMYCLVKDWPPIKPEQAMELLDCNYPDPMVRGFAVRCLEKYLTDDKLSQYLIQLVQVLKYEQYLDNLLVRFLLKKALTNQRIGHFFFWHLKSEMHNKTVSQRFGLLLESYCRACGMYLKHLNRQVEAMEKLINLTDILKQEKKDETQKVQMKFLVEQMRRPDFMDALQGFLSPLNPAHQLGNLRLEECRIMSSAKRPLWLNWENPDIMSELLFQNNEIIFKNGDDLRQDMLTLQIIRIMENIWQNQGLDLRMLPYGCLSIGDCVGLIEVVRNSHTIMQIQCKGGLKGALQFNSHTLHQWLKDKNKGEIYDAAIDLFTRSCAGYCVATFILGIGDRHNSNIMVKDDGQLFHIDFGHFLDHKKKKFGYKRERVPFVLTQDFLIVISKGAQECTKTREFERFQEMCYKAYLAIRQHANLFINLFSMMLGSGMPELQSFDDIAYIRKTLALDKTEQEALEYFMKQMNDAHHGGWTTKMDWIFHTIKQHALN
Sequence of Phosphatidylinositol 4,5-bisphosphate 3-kinase catalytic subunit beta isoform (P42338 whole entry, canonical isoform): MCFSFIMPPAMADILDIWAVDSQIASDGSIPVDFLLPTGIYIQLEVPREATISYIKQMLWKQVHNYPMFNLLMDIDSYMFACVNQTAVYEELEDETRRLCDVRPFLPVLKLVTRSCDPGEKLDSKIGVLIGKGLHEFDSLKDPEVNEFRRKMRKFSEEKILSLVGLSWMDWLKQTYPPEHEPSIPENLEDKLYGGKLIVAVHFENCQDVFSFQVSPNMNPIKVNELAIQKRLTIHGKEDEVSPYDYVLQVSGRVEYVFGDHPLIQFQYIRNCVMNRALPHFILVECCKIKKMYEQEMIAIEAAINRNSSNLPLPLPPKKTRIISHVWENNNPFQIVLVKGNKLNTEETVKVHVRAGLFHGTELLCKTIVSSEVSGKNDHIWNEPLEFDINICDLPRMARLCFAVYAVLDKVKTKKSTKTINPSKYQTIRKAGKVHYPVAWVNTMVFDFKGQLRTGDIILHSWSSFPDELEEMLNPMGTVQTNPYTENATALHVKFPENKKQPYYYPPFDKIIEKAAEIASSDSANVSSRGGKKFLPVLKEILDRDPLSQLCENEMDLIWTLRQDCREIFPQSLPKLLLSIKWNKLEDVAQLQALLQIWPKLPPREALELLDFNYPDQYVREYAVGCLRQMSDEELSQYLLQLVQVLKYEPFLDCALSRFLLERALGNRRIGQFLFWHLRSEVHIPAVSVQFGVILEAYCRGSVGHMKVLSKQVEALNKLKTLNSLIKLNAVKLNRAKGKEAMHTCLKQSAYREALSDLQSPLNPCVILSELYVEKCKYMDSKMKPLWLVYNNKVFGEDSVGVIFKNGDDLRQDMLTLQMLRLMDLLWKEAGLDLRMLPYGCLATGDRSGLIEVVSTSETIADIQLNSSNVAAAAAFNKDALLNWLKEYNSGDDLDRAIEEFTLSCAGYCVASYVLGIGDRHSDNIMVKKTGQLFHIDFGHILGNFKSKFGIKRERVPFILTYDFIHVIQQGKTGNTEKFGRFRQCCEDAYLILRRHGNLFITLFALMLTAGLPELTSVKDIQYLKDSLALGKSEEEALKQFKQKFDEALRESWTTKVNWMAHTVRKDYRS

Turning to `COc1cc(F)ccc1-c1ccc(/C=C2\SC(=O)NC2=O)o1`, the inhibition in data set [1] stood at 11%.

With `COC(=O)c1ccc(-c2ccc(/C=C3\SC(=O)NC3=O)o2)c(O)c1`, the IC50 in data set [2] stood at 210 nM; in the data set with RAW264.7 it was 720 nM; in [4], 29 nM. The molecule further came in with a pKa in data set [3] of 8.7.

In data set [1], `CC(=O)Nc1ccccc1-c1ccc(/C=C2\SC(=O)NC2=O)o1` came in with an inhibition of 24%.

As for `COC(=O)c1cccc(-c2ccc(/C=C3\SC(=O)NC3=O)o2)c1`, in [4], the IC50 was 13500 nM.

Take `O=c1cc(N2CCOCC2)oc2c(-c3ccccc3)cccc12` [LY-294002]: the IC50 in the data set with RAW264.7 turned out to be 10000 nM; in the data set with THP-1 [5] it was 37000 nM; in [6], 1330 nM; in the data set with THP-1 [7] it was 1010 nM; in the data set with THP-1 [8], 1650 nM. Further, the result with Mast cell was Active.

On to `O=C(O)Cc1cccc(-c2ccc(/C=C3\SC(=O)NC3=O)o2)c1`, for which the inhibition in data set [1] worked out at 15%.

In [1], `O=C1NC(=O)/C(=C/c2ccc(-c3cccc([N+](=O)[O-])c3)o2)S1` came in with an inhibition of 24%.

With `O=C1NC(=S)S/C1=C\c1ccc(-c2cc([N+](=O)[O-])ccc2O)o1`, the concentration for half-maximal inhibition (IC50) was determined as 600 nM in data set [2] and 200 nM in data set [4].

`O=C1NC(=O)/C(=C/c2ccc(-c3ccc(O)cc3)o2)S1`: the 50% inhibitory concentration (IC50) was found to be 3600 nM in data set [2] and 380 nM in data set [4].

In [4], `O=C1NC(=O)/C(=C/c2ccc(-c3ccc([N+](=O)[O-])o3)o2)S1` registered a half-maximal inhibitory concentration (IC50) of 20000 nM.

In turn, `O=C1NC(=O)/C(=C/c2ccc(-c3ccc(F)cc3O)s2)S1` displayed an inhibition in [1] of 4%.

Turning to `O=C1NC(=O)/C(=C/c2ccc(-c3cccnc3)o2)S1`, the concentration for half-maximal inhibition (IC50) in data set [2] was 630 nM; in data set [4] it was 950 nM.

As to `O=C1NC(=O)/C(=C/c2ccc(-c3cccc4cccnc34)o2)S1`, in data set [1], the inhibition came out at 17%.

As for `O=C1NC(=O)/C(=C/c2ccc(-c3cccc([N+](=O)[O-])c3O)o2)S1`, the half-inhibitory concentration (IC50) in data set [2] turned out to be 1250 nM; in data set [4] it was 80 nM.

Turning to `O=C1NC(=O)/C(=C/c2ccc(-c3ccccc3O)s2)S1`, the inhibition in data set [1] was found to be 27%.

As for `O=C1NC(=O)/C(=C/c2ccc(-c3ccccc3O)o2)S1`, the IC50 is 330 nM in data set [2]; 810 nM in the data set with RAW264.7; 30 nM in data set [4]; above 5000 nM in [6]; 20000 nM in data set [9]. Also, the pKa in data set [3] turned out to be 9.5.

Take `COc1cccc(-c2ccc(/C=C3\SC(=O)NC3=O)o2)c1`: in data set [4], the 50% inhibitory concentration (IC50) amounted to 2600 nM.

Molecule `O=C1NC(=O)/C(=C/c2ccc(-c3ccccc3C(=O)O)o2)S1` displayed an inhibition in [1] of 4%.

Consider `O=C1NC(=O)/C(=C/c2ccc(-c3ccc(O)cc3O)o2)S1`, for which the results for the IC50 (in data set [2]; in the data set on RAW264.7; in data set [4]) were 190 nM, 3490 nM and 20 nM, respectively. For the same molecule, the pKa in data set [3] turned out to be 8.7.

In data set [1], `COc1ccccc1-c1ccc(/C=C2\SC(=O)NC2=O)o1` showed an inhibition of 44%.

For the molecule `COC(=O)c1ccccc1-c1ccc(/C=C2\SC(=O)NC2=O)o1`, the inhibition in data set [1] was determined as 2%.

In the case of `O=C1NC(=O)/C(=C/c2ccc(-c3ccc(F)cc3F)o2)S1`, in data set [4], the midpoint of inhibition, the IC50, lay at 3800 nM. This lies in the single-digit micromolar range.

For `O=C1NC(=S)S/C1=C\c1ccc(-c2cccc(C(=O)O)c2)o1`, the IC50 in [2] is above 20000 nM; in [4] it was 920 nM.

Take `O=C1NC(=O)/C(=C/c2ccc(-c3cc(F)ccc3O)o2)S1`: the half-maximal inhibitory concentration (IC50) in data set [2] worked out at 455 nM; in the data set on RAW264.7, 1710 nM; in data set [4] it was 37 nM. This molecule yielded a pKa in data set [3] of 9.1.

On to `O=C1NC(=O)/C(=C/c2ccc(-c3cc(C(=O)O)ccc3O)o2)S1`, for which the results for the IC50 in data set [2] and in data set [4] were 1350 nM and 530 nM, respectively. For the same molecule, in [3], the pKa came to 8.6.

In the case of `O=C1NC(=O)/C(=C/c2ccc(-c3ccccc3Cl)o2)S1`, the IC50 in [4] worked out at 20000 nM.

`O=C1NC(=O)/C(=C/c2ccc(-c3ccccc3)o2)S1` gave a concentration for half-maximal inhibition (IC50) in data set [4] of 20000 nM.

Take `Nc1ccc([N+](=O)[O-])cc1-c1ccc(/C=C2\SC(=O)NC2=O)o1`: the inhibition in [1] turned out to be 18%.

Regarding `O=C1NC(=O)/C(=C/c2ccc(-c3ccc(O)cc3F)o2)S1`, the half-inhibitory concentration (IC50) in data set [2] is 1000 nM; in data set [4] it was 260 nM.

For the molecule `O=C1NC(=O)/C(=C/c2ccc(-c3cc(O)ccc3O)o2)S1`, the values for the IC50 in data set [2] and in [4] were 100 nM and 20 nM, respectively.

In the case of `O=C(O)Cc1ccccc1-c1ccc(/C=C2\SC(=O)NC2=O)o1`, in data set [1], the inhibition came out at 12%.

For the molecule `O=C1NC(=O)/C(=C/c2ccc(-c3cccc(O)c3)o2)S1`, the half-maximal inhibitory concentration (IC50) came out at 1800 nM in [2] and 290 nM in data set [4].

As to `O=C1NC(=S)S/C1=C\c1ccc(-c2ccc([N+](=O)[O-])cc2Br)o1`, the IC50 in data set [4] worked out at 3600 nM.

In the case of `O=C1NC(=O)/C(=C/c2ccc(-c3ccc4c(c3)OCO4)o2)S1`, the IC50 in data set [2] and in data set [4] was 20000 nM each time.

With `N#Cc1ccc(O)c(-c2ccc(/C=C3\SC(=O)NC3=O)o2)c1`, the figures for the IC50 in data set [2] and in data set [4] were 220 nM and 40 nM, respectively. Further, the pKa in data set [3] is 7.3.

Take `O=C1NC(=O)/C(=C/c2ccc(-c3cc(F)cc(F)c3O)s2)S1`: the results for the IC50 (in data set [2]; with RAW264.7; in data set [4]) were 340 nM, 1390 nM and 29 nM, respectively.

Regarding `O=C1NC(=O)/C(=C/c2ccc(-c3cc(Cl)ccc3O)o2)S1`, the IC50 in data set [2] was found to be 545 nM; in [4], 43 nM. Further, in data set [3], the pKa amounted to 8.9.

For `O=C1NC(=O)/C(=C/c2ccc(-c3ccoc3)o2)S1`, in data set [4], the IC50 came to 840 nM.

As to `Cc1ccc(O)c(-c2ccc(/C=C3\SC(=O)NC3=O)o2)c1`, the half-inhibitory concentration (IC50) in [2] was 500 nM; with RAW264.7, 1060 nM; in data set [4], 39 nM. In data set [3], this molecule showed a pKa of 9.7.

For the molecule `O=C1NC(=O)/C(=C/c2ccc(-c3cc(OC(F)(F)F)ccc3O)o2)S1`, the IC50 is 600 nM in data set [2], 880 nM with RAW264.7 and 56 nM in [4]. This molecule also yielded a pKa in data set [3] of 8.7.

Regarding `O=C1NC(=O)/C(=C/c2ccc(-c3ccccc3F)o2)S1`, in data set [4], the IC50 was determined as 1200 nM.

As for `O=C1NC(=O)/C(=C/c2ccc(-c3cccc(C(=O)O)c3)o2)S1`, half-maximal inhibition in data set [4] (IC50) was put at 4300 nM.

`O=C1NC(=O)/C(=C/c2ccc(-c3ccccn3)o2)S1`: the half-maximal inhibitory concentration (IC50) in [2] came to 185 nM; in the data set with RAW264.7, 3650 nM; in [4], 110 nM.
